Experimental data: ChEMBL document CHEMBL3352012, “Synthesis and evaluation of novel podophyllotoxin derivatives as potential antitumor agents” (Eur J Med Chem, 2014)
Active and inactive are the calls of the source. The calls are words filed in the database; no cut-off is given here.

Experiments:
HeLa = test: Cytotoxicity against human HeLa cells after 48 hrs by MTT assay; type: functional, cell-based
Outline: (§1)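 Cells kept in RPMI-1640 with 10% FBS, 2 mmol/L glutamine, penicillin and streptomycin at 37 °C, 5% CO2. Seeded at 5 × 10³ cells/well and left 24 h to attach, then exposed to compounds or etoposide reference for 48 h. MTT (5 mg/mL) added for 4 h at 37 °C, supernatant removed, formazan dissolved in DMSO, absorbance read at 490 nm.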

[1] = Reduction in MDR1 mRNA expression in human K562/A02 cells at 6 uM incubated for 48 hrs by RT-PCR method relative to untreated control; type: functional, cell-based
Outline: (§2)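 K562 and K562/A02 cells seeded 1 × 10⁵/well in 10% FCS/RPMI-1640; compound added 24 h later, then cultured another 48 h. Total RNA extracted with Trizol, checked at 260/280 nm, reverse transcribed; MDR-1 (157 bp) and β-actin (540 bp) amplified, products run on agarose gel, stained, MDR-1 normalised to β-actin against untreated control.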

[2] = Cytotoxicity against human K562/A02 cells after 48 hrs by MTT assay; type: functional, cell-based; conditions: K562/A02, 48 h; outline: as §1
K562 [3] = test: Cytotoxicity against human K562 cells after 48 hrs by MTT assay; type: functional, cell-based; conditions: K562, 48 h; outline: as §1
[4] = Reduction in MDR1 mRNA expression in human K562/A02 cells at 6 uM incubated for 48 hrs by RT-PCR method; type: functional, cell-based; outline: as §2
K562 [5] = test: Resistance index, ratio of IC50 for human K562/A02 cells to IC50 for human K562 cells; type: functional

| Compound | IC50 (HeLa) | inhibition [1] | IC50 [2] | IC50 (K562 [3]) | MDR1 mRNA reduction (qualitative) [4] | Ratio IC50 (K562 [5]) |
| --- | --- | --- | --- | --- | --- | --- |
| CCN(CC)Cc1ccc(CN[C@@H]2c3cc4c(cc3[C@@H](c3cc(OC)c(O)c(OC)c3)[C@H]3C(=O)OC[C@@H]32)OCO4)o1 | 6.38 µM | 35% | > 1000 µM | 8.25 µM | Active | >100 |
| COc1cc([C@@H]2c3cc4c(cc3[C@@H](NCc3ccc([N+](=O)[O-])o3)[C@H]3COC(=O)[C@H]23)OCO4)cc(OC)c1O | 6.64 µM |  | 59.2 µM | 9.24 µM |  | 6.41 |
| COc1cc([C@@H]2c3cc4c(cc3[C@@H](NCc3ccc(C)o3)[C@H]3COC(=O)[C@H]23)OCO4)cc(OC)c1O | 60.5 µM |  | > 1000 µM | 65.9 µM |  | 34.23 |
| COc1cc([C@@H]2c3cc4c(cc3[C@@H](NCc3ccc(CN5CCCC5)o3)[C@H]3COC(=O)[C@H]23)OCO4)cc(OC)c1O | 1.21 µM |  | 24.7 µM | 5.28 µM | Active | 4.67 |
| CCN1CCN(Cc2ccc(CN[C@@H]3c4cc5c(cc4[C@@H](c4cc(OC)c(O)c(OC)c4)[C@H]4C(=O)OC[C@@H]43)OCO5)o2)CC1 | 0.67 µM |  | 123 µM | 7.45 µM |  | 16.54 |
| CCN(CC)Cc1ccc(CN[C@@H]2c3cc4c(cc3[C@@H](c3cc(OC)c(OC)c(OC)c3)[C@H]3C(=O)OC[C@@H]32)OCO4)o1 | > 100 µM |  | > 1000 µM | > 100 µM |  | >100 |
| COc1cc([C@@H]2c3cc4c(cc3[C@@H](NCc3ccc(CN(C)C)o3)[C@H]3COC(=O)[C@H]23)OCO4)cc(OC)c1OC | 14.2 µM |  | 35.3 µM | 6.91 µM |  | 5.11 |
| COc1cc([C@@H]2c3cc4c(cc3[C@H](O)[C@H]3COC(=O)[C@H]23)OCO4)cc(OC)c1OC [PODOFILOX] |  |  | 0.17 µM |  |  | 5.667 |
| COc1cc([C@@H]2c3cc4c(cc3[C@@H](NCc3ccco3)[C@H]3COC(=O)[C@H]23)OCO4)cc(OC)c1OC | 1.53 µM |  | 10.9 µM | 5.78 µM |  | 1.89 |
